According to paper PMC7276679 (Acta Pharmaceutica Sinica. B, 2019):

Type: in vivo, Sprague-Dawley rats
Settings: 5 mg/kg p.o.
Outline: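 8-week-old male WT and CRISPR/Cas9 Slco1b2 KO SD rats, fasted 12 h, given the OATP1B2 probe substrate as a CMC-Na suspension intragastrically. Plasma underwent ethyl acetate liquid–liquid extraction with mebendazole internal standard, then positive-ESI LC–MS/MS. Parameters were derived by non-compartmental analysis.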

For `O=C(O)C[C@H](O)C[C@H](O)/C=C/c1c(C2CC2)nc2ccccc2c1-c1ccc(F)cc1` [pitavastatin, Pitavastatin], which “decrease of CL/F in KO rats compared with WT rats” value (KO vs WT rats) is on record?
Its value is 38.5%.

And the “decrease of Vd/F in KO rats compared with WT rats” value (KO vs WT rats)?
Its value is 39.8%.

What about the “increase of AUC0–24 h in KO rats compared with WT rats” value (KO vs WT rats) of the same molecule?
Its value is 68.8%.

What about the “increase of AUC0–inf in KO rats compared with WT rats” value (KO vs WT rats) of the same molecule?
Its value is 68.8%.

What about the AUC(0-inf) (male, Sprague-Dawley, rat, plasma, po, 5 mg/kg, AUC0–inf, Slco1b2 KO male rats, mean ± SD, n = 6) of the same molecule?
The AUC(0-inf) was 3440 ± 1050 ng·h/mL.

What about the AUC(0-t) (male, Sprague-Dawley, rat, plasma, po, 5 mg/kg, AUC0–t, Slco1b2 KO male rats, mean ± SD, n = 6) of the same molecule?
The AUC(0-t) was 3410 ± 1040 ng·h/mL.

What about the CL/F (male, Sprague-Dawley, rat, plasma, po, 5 mg/kg, CL/F, Slco1b2 KO male rats, mean ± SD, n = 6) of the same molecule?
The CL/F was 26 mL/min/kg.

And the Cmax (male, Sprague-Dawley, rat, plasma, po, 5 mg/kg, Cmax, Slco1b2 KO male rats, mean ± SD, n = 6)?
Its Cmax is 1000 ± 336 ng/mL.

What about the MRT last (male, Sprague-Dawley, rat, plasma, po, 5 mg/kg, MRT0–t, Slco1b2 KO male rats, mean ± SD, n = 6) of the same molecule?
The MRT last was 3.65 ± 0.89 h.

What about the Tmax (male, Sprague-Dawley, rat, plasma, po, 5 mg/kg, Tmax, Slco1b2 KO male rats, mean ± SD, n = 6) of the same molecule?
The Tmax was 2.08 ± 0.97 h.

What about the Vd/F (male, Sprague-Dawley, rat, plasma, po, 5 mg/kg, Vd/F, Slco1b2 KO male rats, mean ± SD, n = 6) of the same molecule?
Its Vd/F is 6.58 ± 1.9 L/kg.

And the half-life (male, Sprague-Dawley, rat, plasma, po, 5 mg/kg, t1/2, Slco1b2 KO male rats, mean ± SD, n = 6)?
The half-life was 2.92 ± 0.43 h.
